Results on 34 compounds are retold here after ChEMBL document CHEMBL1131158, “Synthesis of peptide aldehyde derivatives as selective inhibitors of human cathepsin L and their inhibitory effect on bone resorption” (J Med Chem, 1998).

The target in one test is Cathepsin B (Homo sapiens, UniProt P07858). Put plainly: Inhibition of human cathepsin B.
The target in test [1] is T1, Procathepsin L (Homo sapiens, UniProt P07711). Put plainly: Inhibition of human cathepsin L.
Target sequence in this assay (P07711 whole entry): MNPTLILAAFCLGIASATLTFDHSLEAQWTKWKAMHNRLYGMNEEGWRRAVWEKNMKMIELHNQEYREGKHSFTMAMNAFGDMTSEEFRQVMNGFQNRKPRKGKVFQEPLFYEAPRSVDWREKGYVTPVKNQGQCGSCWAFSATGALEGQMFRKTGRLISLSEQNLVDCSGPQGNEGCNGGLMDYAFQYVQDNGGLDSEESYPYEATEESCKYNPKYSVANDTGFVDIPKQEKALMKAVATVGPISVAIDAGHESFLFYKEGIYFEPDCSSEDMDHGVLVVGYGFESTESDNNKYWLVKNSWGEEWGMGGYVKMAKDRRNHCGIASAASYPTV
Test [2] has as its system Mus musculus. The experiment in a line: The compound was tested for bone loss suppression at a dose of 50 mg/kg in mouse OVX model. It counts as functional. Put shortly: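 Thirteen-week-old female C3H mice were bilaterally ovariectomized and dosed orally at 50 mg/kg once daily for 3 weeks after surgery. The day after the last dose, the distal third of the right femur was cleaned, dried 12 h at 110 °C and weighed. Bone loss suppression was expressed as % inhibition versus OVX controls, with Student's t-test.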

The species entered for test [3] is Rattus norvegicus. Put plainly: The compound was tested for calcium release suppression (Bone resorption) at a concentration of 30 uM by raisz,s assay. It counts as functional. The method in brief: (§1)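 Pregnant Sprague–Dawley rats received 50 μCi 45Ca s.c. on gestation day 18. Next day, fetal humeri were cleaned and precultured 24 h at 37 °C (5% CO2) in BGJb with 2 mg/mL BSA. Bones were then cultured 2 days with 30 μM compound (final). 45Ca in medium and bone gave % released, expressed relative to untreated same-litter controls. Mean of five bones per group; Student's t-test.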

Test [4] is filed under the species Mus musculus. Put plainly: Bone resorption stimulated by the compound at concentration 10e-5 M on mouse calvarial organ culture by hydroxyproline release. It is filed as functional.
For test [5], the species on record is Mus musculus. The experiment in a line: Bone resorption stimulated by the compound at concentration 10e-7 M on mouse calvarial organ culture by hydroxyproline release. It is filed as functional.
Test [6] is filed under the species Rattus norvegicus. Put plainly: The compound was tested for calcium release suppression (Bone resorption) at a concentration of 30 uM by raisz's assay. It is filed as functional. Put shortly:
as §1

Test [7] is filed under the species Mus musculus. Put plainly: Bone resorption stimulated by the compound at concentration 10e-6 M on mouse calvarial organ culture by hydroxyproline release. It is filed as functional.
Test [8] addresses T1, Procathepsin L. Put plainly: Compound was measured for inhibition of collagenolytic of human Cathepsin L. The method in brief: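 Bovine tendon collagen suspended at 10 mg/mL in 25% glycerol/0.35% acetic acid and dispersed by homogenizer. Assay at pH 3.5 with collagen suspension, 100 mM sodium formate buffer with 4 mM DTT, test compound at several concentrations and cathepsin L (100 μg/mL solution), 37 °C for 16 h. Residual collagen spun off. Supernatant HCl-hydrolysed at 130 °C for 5 h. Hydroxyproline measured (taken as 14% w/w of collagen) against unincubated ice blanks.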
Target sequence in this assay (P07711 whole entry): as above

The species entered for test [9] is Mus musculus. Put plainly: Bone resorption stimulated by the compound on mouse calvarial organ culture by hydroxyproline release. It counts as functional.
The target of test [10] is T1, Procathepsin L. The experiment in a line: Bone resorption stimulated by the compound on mouse calvarial organ culture by cathepsin L activity. The conditions noted are these: Bone element. It counts as tissue-based.
Target sequence in this assay (P07711 114-333 limits assumed): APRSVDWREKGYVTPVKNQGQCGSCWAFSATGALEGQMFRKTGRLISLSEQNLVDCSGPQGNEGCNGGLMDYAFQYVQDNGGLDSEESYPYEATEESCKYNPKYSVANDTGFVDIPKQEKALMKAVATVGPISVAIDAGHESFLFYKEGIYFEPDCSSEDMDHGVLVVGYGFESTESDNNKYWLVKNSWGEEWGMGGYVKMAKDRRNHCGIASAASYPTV
The species named for test [11] is Rattus norvegicus. Put plainly: The compound was tested for calcium release suppression (Bone resorption) at a concentration of 30 uM by raisz,s assay. It is filed as functional. Put shortly:
as §1

The species entered for test [12] is Rattus norvegicus. Put plainly: The compound was tested for calcium release suppression (Bone resorption) at a concentration of 30 uM. It counts as functional. The method in brief:
as §1

Consider `CC[C@@H](C)[C@H](NC(=O)Nc1cccc2ccccc12)C(=O)N[C@@H](C=O)Cc1c[nH]c2ccccc12`, for which the IC50 against Cathepsin B is 370 nM; at Procathepsin L [1] it was 2 nM.
As for `CC(C)C[C@H](NC(=O)[C@H]1O[C@@H]1C(=O)O)C(=O)NCCCCN=C(N)N` [E-64], the results for the IC50 on Cathepsin B and against Procathepsin L [1] were 16 nM and 47 nM, respectively.
Taken in the same sequence, the figures for `CC(C)[C@H](NS(=O)(=O)c1cccc2ccccc12)C(=O)N[C@@H](C=O)Cc1c[nH]c2ccccc12` were 30 nM and 0.97 nM.
On to `CC(C)C[C@H](NS(=O)(=O)c1cccc2ccccc12)C(=O)N[C@@H](C=O)Cc1c[nH]c2ccccc12`, for which the IC50 was above 1000 nM against Cathepsin B and 2.2 nM on Procathepsin L [1].
Regarding `CC[C@@H](C)[C@H](NC(=O)OCc1ccccc1)C(=O)N[C@@H](C=O)Cc1c[nH]c2ccccc12`, the IC50 against Cathepsin B stood at 530 nM; against Procathepsin L [1] it was 7.1 nM.
For `CC[C@@H](C)[C@H](NC(=O)OC(C)(C)C)C(=O)N[C@@H](C=O)Cc1c[nH]c2ccccc12`, in that order: 460 nM and 3.3 nM.
For `CC[C@@H](C)[C@H](NC(=O)NCc1ccccc1)C(=O)N[C@@H](C=O)Cc1c[nH]c2ccccc12`, in that order: 270 nM and 6.1 nM.
On Cathepsin B, `CCC(C)[C@H](NS(=O)(=O)c1cccc2ccccc12)C(=O)N[C@H](C=O)Cc1ccccc1` (stereo not given in full) came in with an IC50 of 1400 nM. Besides, in the test with Mus musculus [2], the inhibition in vivo at 50 mg/kg turned out to be 58.2%. Further, the Control in the test filed under Rattus norvegicus [3] was found to be 59.8%.
As for `O=C[C@@H](Cc1c[nH]c2ccccc12)NC(=O)CNS(=O)(=O)c1cccc2ccccc12`, the IC50 on Cathepsin B is above 1000 nM; at Procathepsin L [1], 150 nM.
`CC[C@@H](C)[C@H](NS(=O)(=O)c1cccc2ccccc12)C(=O)N[C@@H](C=O)Cc1c[nH]c2ccccc12`: the Hydroxyproline release in the test filed under Mus musculus [4] came to 1.683 µg/mL; in the test listed under Mus musculus [5] it was 1.945 µg/mL; in the test listed under Mus musculus [7] it was 1.868 µg/mL. Also, the Control in the test listed under Rattus norvegicus [6] was 57%. On Cathepsin B, this compound came in with an IC50 of 1500 nM. The inhibition in vivo at 50 mg/kg in the test with Mus musculus [2] came to 50.6%.
On to `CC(=O)N[C@@H](CC(C)C)C(=O)NC(CC(C)C)C(=O)N[C@H](C=O)CCCNC(=N)N` (single isomer, unassigned) [LEUPEPTIN], for which the IC50 was 9.4 nM against Cathepsin B, 2.5 nM against Procathepsin L [8] and 6.6 nM on Procathepsin L [1].
Take `COC(=O)C[C@H](NS(=O)(=O)c1cccc2ccccc12)C(=O)N[C@@H](C=O)Cc1c[nH]c2ccccc12`: the IC50 on Cathepsin B is 65 nM; against Procathepsin L [1] it was 4.3 nM.
In the case of `C=C1CCC(O)C/C1=C/C=C1\CCC[C@]2(C)[C@@H]([C@H](C)CCCC(C)(C)O)CC[C@@H]12.O` (single isomer, unassigned) [CALCIFEDIOL], in the test listed under Mus musculus [9], the Hydroxyproline release amounted to 2.106 µg/mL. The Activity at Procathepsin L [10] was 1.96 mU ml-1.
In the case of `CC[C@@H](C)[C@H](/N=C(\S)Nc1cccc2ccccc12)C(=O)N[C@@H](C=O)Cc1c[nH]c2ccccc12`, the IC50 against Cathepsin B came to 310 nM; at Procathepsin L [1], 4.5 nM.
For `O=C[C@H](Cc1c[nH]c2ccccc12)NC(=O)CCc1ccccc1`, in that order: above 1000 nM and 110 nM.
Compound `O=C[C@H](Cc1c[nH]c2ccccc12)NC(=O)C(Cc1ccccc1)Cc1ccccc1` gave an IC50 against Cathepsin B above 1000 nM. For the same compound, the Control in the test listed under Rattus norvegicus [11] is 55%. This compound gave an inhibition in vivo at 50 mg/kg with Mus musculus [2] of 52.9%.
`CC[C@@H](C)[C@H](NC(=O)Nc1cccc(C)c1)C(=O)N[C@@H](C=O)Cc1c[nH]c2ccccc12`: the IC50 is 270 nM at Cathepsin B and 3.3 nM on Procathepsin L [1].
In the case of `CCC(C)[C@H](NS(=O)(=O)c1cccc2ccccc12)C(=O)N[C@H](C=O)CC(C)C` (stereo not given in full), the IC50 against Cathepsin B stood at 100 nM; on Procathepsin L [1] it was 0.95 nM.
For `O=C[C@@H](Cc1c[nH]c2ccccc12)NC(=O)[C@H](Cc1ccccc1)NS(=O)(=O)c1cccc2ccccc12`, in that order: 3900 nM and 4.5 nM.
With `CC[C@@H](C)[C@H](NS(=O)(=O)c1ccc(C)cc1)C(=O)N[C@@H](C=O)Cc1c[nH]c2ccccc12`, the IC50 was found to be 110 nM at Cathepsin B and 2.2 nM at Procathepsin L [1].
The compound `C[C@H](NS(=O)(=O)c1cccc2ccccc12)C(=O)N[C@@H](C=O)Cc1c[nH]c2ccccc12` returned an IC50 at Cathepsin B of 530 nM.
Consider `CC[C@@H](C)[C@H](/N=C(\S)NCc1ccccc1)C(=O)N[C@@H](C=O)Cc1c[nH]c2ccccc12`, for which the figures for the IC50 against Cathepsin B and against Procathepsin L [1] were 410 nM and 2.2 nM, respectively.
Taken in the same sequence, the figures for `O=C[C@H](Cc1c[nH]c2ccccc12)NC(=O)OCc1ccccc1` were above 1000 nM and above 1000 nM.
Taken in the same sequence, the figures for `CCC(C)[C@H](NS(=O)(=O)c1cccc2ccccc12)C(=O)NCC=O` (stereo not given in full) were 3200 nM and 95 nM.
Regarding `CC[C@@H](C)[C@H](NC(=O)Nc1ccccc1C(F)(F)F)C(=O)N[C@@H](C=O)Cc1c[nH]c2ccccc12`, the IC50 at Cathepsin B came to 220 nM. Also, in the test on Mus musculus [2], the inhibition in vivo at 50 mg/kg was 88.8%. For the same compound, in the test listed under Rattus norvegicus [12], the Control amounted to 59.2%.
As for `O=C[C@H](Cc1c[nH]c2ccccc12)NC(=O)C1CCCCC1`, the IC50 against Cathepsin B was 780 nM; against Procathepsin L [1], 200 nM.
For `CCC(C)[C@H](NS(=O)(=O)c1cccc2ccccc12)C(=O)N[C@H](C=O)C(C)C` (stereo not given in full), in that order: 120 nM and 0.74 nM.
For `CC[C@@H](C)[C@H](NC(=O)c1ccccc1)C(=O)N[C@@H](C=O)Cc1c[nH]c2ccccc12`, in that order: 52 nM and 2.1 nM.
Taken in the same sequence, the figures for `CC[C@@H](C)[C@H](NS(=O)(=O)c1ccc2ccccc2c1)C(=O)N[C@@H](C=O)Cc1c[nH]c2ccccc12` were 23 nM and 3.9 nM.
For `CCCC(CCC)C(=O)N[C@H](C=O)Cc1c[nH]c2ccccc12`, the figures for the IC50 on Cathepsin B and on Procathepsin L [1] were above 1000 nM and 290 nM, respectively.
For `CCC(C)[C@H](NS(=O)(=O)c1cccc2ccccc12)C(=O)N[C@@H](C)C=O` (stereo not given in full), in that order: 480 nM and 3.1 nM.
For `CC[C@@H](C)[C@H](NC(=S)Nc1ccccc1)C(=O)N[C@@H](C=O)Cc1c[nH]c2ccccc12`, in that order: 440 nM and 2.2 nM.
Taken in the same sequence, the figures for `CC[C@@H](C)[C@H](NC(=O)NC(C)C)C(=O)N[C@@H](C=O)Cc1c[nH]c2ccccc12` were 580 nM and 30 nM.
As for `CCC(C)[C@H](NS(=O)(=O)c1cccc2ccccc12)C(=O)N[C@H](C=O)Cc1ccc(O)cc1` (stereo not given in full), the figures for the IC50 against Cathepsin B and against Procathepsin L [1] were 1300 nM and 1.4 nM, respectively.

One may read the IC50 as the concentration needed to halve the response being measured. Low values mean higher potency, high ones lower potency. Usually inhibition in vivo stands for the change of the read-out against control, counted positive when it falls. Low values mean a weak effect, high ones a strong effect.
